Laboratory results reported in ChEMBL document CHEMBL1156462, “Seco-pregnane steroids target the subgenomic RNA of alphavirus-like RNA viruses” (Proc Natl Acad Sci U S A, 2007).
Active and inactive are the calls of the source. The calls are words filed in the database; no cut-off is given here.

What was measured:
Tobacco mosaic virus [1] = experiment: Inhibition of TMV U1 replication in tobacco BY2 protoplast at 50 nM by local lesion assay using Chenopodium quinoa leaves; assay type: functional, organism-based
Procedure, shortened: (§1)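 TMV premixed with compound at a range of concentrations used to inoculate tobacco BY-2 protoplasts; virus multiplication then assayed by counting local lesions on the local lesion host Chenopodium quinoa.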

Tobacco mosaic virus [2] = experiment: Inhibition of TMV U1 replication in tobacco BY2 protoplast by local lesion assay using Chenopodium quinoa leaves; assay type: functional, organism-based; procedure, shortened: as §1
Tobacco mosaic virus [3] = experiment: Decrease in TMV U1 coat protein level in TMV infected tobacco BY2 protoplast at 50 nM by Western blot analysis; assay type: functional, organism-based
Procedure, shortened: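 BY-2 protoplasts (5 ml, 1.5 × 10⁶/ml) infected with TMV pretreated with compound; total protein extracted and coat protein detected by Western blot.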

Sindbis virus = experiment: Antiviral activity against Sindbis virus XJ160 in BHK21 cells assessed as reduction of virus-induced cytopathic effect after 24 hrs; assay type: functional, organism-based; settings: BHK-21
Procedure, shortened: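 SINV XJ-160 (2 × 10⁵ pfu/ml, thrice plaque-purified) treated with compound for 15 min, adsorbed 1 h to BHK-21 cells at MOI 0.01 in quadruplicate; washed, fresh DMEM with 5% FBS added, cells kept at 37°C, 5% CO₂. Cytopathic morphology scored by light microscopy at 24 hpi.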

[4] = Growth inhibition of hamster BHK21 cells at 100 nM after 48 hrs; assay type: cell-based, Mesocricetus auratus; settings: bhk-21, 48 h, 0.1 µM
Procedure, shortened: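 BHK-21 cells mock-infected and incubated with 100 nM compound for 48 h; cell morphology and growth examined by light microscopy.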

Tobacco mosaic virus [5] = experiment: Inhibition of TMV U1 multiplication in tobacco BY2 protoplast at 10 nM assessed as inhibition of local lesions on Chenopodium quinoa leaves by local lesion assay after 3 days postinfection; assay type: functional; settings: U1, 72 h; procedure, shortened: as §1
Tobacco mosaic virus [6] = experiment: Inhibition of TMV U1 multiplication in tobacco BY2 protoplast at 20 nM assessed as inhibition of local lesions on Chenopodium quinoa leaves by local lesion assay after 3 days postinfection; assay type: functional; settings: U1, 72 h; procedure, shortened: as §1
Tobacco mosaic virus [7] = experiment: Inhibition of TMV U1 multiplication in tobacco BY2 protoplast at 30 nM assessed as inhibition of local lesions on Chenopodium quinoa leaves by local lesion assay after 3 days postinfection; assay type: functional; settings: U1, 72 h; procedure, shortened: as §1
Tobacco mosaic virus [8] = experiment: Inhibition of TMV U1 multiplication in tobacco BY2 protoplast at 40 nM assessed as inhibition of local lesions on Chenopodium quinoa leaves by local lesion assay after 3 days postinfection; assay type: functional; settings: U1, 72 h; procedure, shortened: as §1
Tobacco mosaic virus [9] = experiment: Inhibition of TMV U1 multiplication in tobacco BY2 protoplast at 50 nM assessed as inhibition of local lesions on Chenopodium quinoa leaves by local lesion assay after 3 days postinfection; assay type: functional; settings: U1, 72 h; procedure, shortened: as §1
Tobacco mosaic virus [10] = experiment: Inhibition of TMV U1 multiplication in tobacco BY2 protoplast at 10 nM assessed as local lesion size on Chenopodium quinoa leaves by local lesion assay; assay type: functional
Tobacco mosaic virus [11] = experiment: Inhibition of TMV U1 multiplication in tobacco BY2 protoplast at 20 nM assessed as local lesion size on Chenopodium quinoa leaves by local lesion assay; assay type: functional
Tobacco mosaic virus [12] = experiment: Inhibition of TMV U1 multiplication in tobacco BY2 protoplast at 30 nM assessed as local lesion size on Chenopodium quinoa leaves by local lesion assay; assay type: functional
Tobacco mosaic virus [13] = experiment: Inhibition of TMV U1 multiplication in tobacco BY2 protoplast at 40 nM assessed as local lesion size on Chenopodium quinoa leaves by local lesion assay; assay type: functional
Tobacco mosaic virus [14] = experiment: Inhibition of TMV U1 multiplication in tobacco BY2 protoplast at 50 nM assessed as local lesion size on Chenopodium quinoa leaves by local lesion assay; assay type: functional
Tobacco mosaic virus [15] = experiment: Antiviral activity against GFP-fused TMV U1 infected Nicotiana tabacum cv K326 plant leaves assessed as inhibition of virus movement by GFP fluorescence assay; assay type: functional, organism-based
Tobacco mosaic virus [16] = experiment: Antiviral activity against TMV U1 infected Nicotiana tabacum cv K326 plant leaves assessed as inhibition of systemic virus infection; assay type: functional, organism-based

| SMILES | Activity (Tobacco mosaic virus [1]) | IC50 (Tobacco mosaic virus [2]) [nM] | Activity (Tobacco mosaic virus [3]) | Activity (Sindbis virus) | Activity [4] | inhibition at 0.01 µM (Tobacco mosaic virus [5]) [%] | inhibition at 0.02 µM (Tobacco mosaic virus [6]) [%] | inhibition at 0.03 µM (Tobacco mosaic virus [7]) [%] | inhibition at 0.04 µM (Tobacco mosaic virus [8]) [%] | inhibition at 0.05 µM (Tobacco mosaic virus [9]) [%] | Activity (Tobacco mosaic virus [10]) [mm] | Activity (Tobacco mosaic virus [11]) [mm] | Activity (Tobacco mosaic virus [12]) [mm] | Activity (Tobacco mosaic virus [13]) [mm] | Activity (Tobacco mosaic virus [14]) [mm] | Activity (Tobacco mosaic virus [15]) | Activity (Tobacco mosaic virus [16]) |
| --- | --- | --- | --- | --- | --- | --- | --- | --- | --- | --- | --- | --- | --- | --- | --- | --- | --- |
| CO[C@@H]1C[C@H](O[C@H]2CC[C@@]3(C)C(=CC[C@H]4C(=O)OC5CO[C@]6(C)OC=C(CC[C@@H]43)[C@H]56)C2)O[C@H](C)[C@H]1O (stereo not given in full) [CYNATRATOSIDE A] | Active | 25 | Active | Dose-dependent effect | Non-toxic | 20 | 37 | 87 | 93 | 100 | 2.3 | 1.8 | 1.5 | 1.2 | 0 |  |  |
| C[C@]12OC=C3CC[C@H]4[C@@H](CC=C5C[C@@H](O)CC[C@@]54C)C(=O)OC(CO1)[C@@H]32 (stereo not given in full) [GLAUCOGENIN C] | Active | 17 | Active | Dose-dependent effect | Non-toxic | 17 | 60 | 79 | 85 | 100 | 2.1 | 1.9 | 1.5 | 1.3 | 0 | Active |  |
| CO[C@H]1C[C@H](O[C@H]2[C@@H](OC)C[C@H](O[C@@H]3[C@@H](C)O[C@H](O[C@H]4CC[C@@]5(C)C(=CC[C@H]6C(=O)OC7CO[C@]8(C)OC=C(CC[C@@H]65)[C@H]78)C4)C[C@H]3OC)O[C@@H]2C)O[C@@H](C)[C@@H]1O[C@@H]1O[C@H](CO)[C@@H](O[C@@H]2O[C@H](CO)[C@@H](O)[C@H](O)[C@H]2O)[C@H](O)[C@H]1O (stereo not given in full) [PANICULATUMOSIDE D] | Active | 25 | Active | Dose-dependent effect | Non-toxic | 6 | 31 | 79 | 88 | 100 | 1.7 | 1.6 | 1.4 | 1.2 | 0 | Active | Active |
| CO[C@@H]1C[C@@H](O[C@H]2CC[C@@]3(C)C(=CC[C@H]4C(=O)OC5CO[C@]6(C)OC=C(CC[C@@H]43)[C@H]56)C2)O[C@H](C)[C@H]1O[C@H]1C[C@H](O)[C@H](O[C@H]2C[C@@H](OC)[C@@H](O[C@@H]3O[C@H](CO)[C@@H](O[C@@H]4O[C@H](CO)[C@@H](O)[C@H](O)[C@H]4O)[C@H](O)[C@H]3O)[C@H](C)O2)[C@@H](C)O1 (stereo not given in full) [PANICULATUMOSIDE E] | Active | 25 | Active | Dose-dependent effect | Non-toxic | 16 | 38 | 73 | 87 | 100 | 1.6 | 1.3 | 1.2 | 1.1 | 0 | Active | Active |
